Experimental data: the RNAGym collection of RNA variant scans (doi:10.1126/science.aae0568)
Variants at the floor of the assay were thinned out.

B1: tRNA (parent)
chain: GUUCCGUUGGCGUAAUGGUAACGCGUCUCCCUCCUAAGGAGAAGACUGCGGGUUCGAGUCCCGUACGGAACG

Variants of: B1
Experiment: yeast fitness relative to wild type (ratio to wild type); higher = fitter; tRNA-Arg(CCU), competitive growth, 37 C, YPD
Outline: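 A pool of Saccharomyces cerevisiae strains, each with a tRNA-Arg(CCU) gene variant at the native genomic locus, was competed in YPD at 37°C for 24 hours across six parallel replicates. The variants had been chemically synthesised at a 3% per-site mutation rate over 69 sites, and gene amplicons before and after competition were read by 100-nucleotide paired-end sequencing. Darwinian fitness relative to wild type rested on changes in genotype frequencies. Genotypes required ≥ 100 starting reads, and estimates < 0.5 were set to 0.5.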

| Variant | yeast fitness |
| --- | --- |
| A15U C24G C66U | 0.608 |
| G52A C55G A57U | ≤ 0.5 |
| C5A C60U C61G | ≤ 0.5 |
| A15G A20U C29G A43G G67A | ≤ 0.5 |
| C11U C29A A36U G50C C55G C61G | 0.592 |
| U3C A45U C49G | 0.678 |
| C22G G25C U26C C27G A40G | ≤ 0.5 |
| C22A U26A C29G C34G G50C U64C | ≤ 0.5 |
| C33U A45G C49A U53A | ≤ 0.5 |
| U19A C34G A43C | 0.534 |
| U28A A69U | 0.749 |
| C30G A40U A70U | 0.526 |
| C4U G39C C46G C49G | ≤ 0.5 |
| U7A U16C A65U | 0.688 |
| U2C U3C C34A G44C C46U G51A | ≤ 0.5 |
| C30A A42C G58A | ≤ 0.5 |
| A14C A36G G41A G48C U59C A70C | ≤ 0.5 |
| C27G U32A U54G | ≤ 0.5 |
| C24A A36C G52C C66U | 0.761 |
| C4G C5U A43G | ≤ 0.5 |
| A21U G23A A37U | ≤ 0.5 |

| Variant | yeast fitness |
| --- | --- |
| C5U A14U C31A C46U G48A C49U | 0.568 |
| C11A C33U C49U C60G | ≤ 0.5 |
| A14G C24U A65U | 0.54 |
| C33U | 0.694 |
| C30A C66U | 0.847 |
| G6C C22A U28A U53G | ≤ 0.5 |
| U26A G58C | 0.98 |
| U19A G39A | 0.846 |
| C22U G63A | 0.81 |
| G9A C24G C34G C55A A65G | ≤ 0.5 |
| C30A G56A C66G | ≤ 0.5 |
| U13A C30U C55G G58C G67U | ≤ 0.5 |
| C27A G41C A43C G48A C66U | 0.546 |
| C29G G38A U53A U64A | ≤ 0.5 |
| C5G G6A U47A G68C | 0.546 |
| C11A G52C C66U A69C | ≤ 0.5 |
| U47C C60G A69C | ≤ 0.5 |
| U8A G18A C30A U32A U35A G67A | ≤ 0.5 |
| G17A G56C | 0.527 |
| C24U U32A C60U | ≤ 0.5 |
| G10A A15C A37C C62A | 0.636 |

| Variant | yeast fitness |
| --- | --- |
| A45U A57G U59C | 0.597 |
| C5A G18C U35G A57C U64A | ≤ 0.5 |
| C27A G67A | 0.807 |
| C22A C30U C31G A57C A65C A70C | ≤ 0.5 |
| C4G G9C C34A A36G A40C | ≤ 0.5 |
| A36U A40G | 0.549 |
| C30U C33A | 0.672 |
| C24U A36C A43U C61U | ≤ 0.5 |
| C5U A14C C46A G63C A69U | ≤ 0.5 |
| C5G U7C G10A C29G | ≤ 0.5 |
| U19C A57C | 0.594 |
| G12C A20C G58C A70U | ≤ 0.5 |
| U2A C4U G10C | 0.522 |
| C5G C11A A14G G25C C29G | 0.517 |
| G6A A40U | 0.823 |
| C24U C30U | 0.744 |
| A14G C61G | 0.721 |
| C5A G48A | 0.871 |
| A45G C62G | 0.832 |
| C5U A14U U16A C66U | 0.511 |
| C5G A14U C27U A42U A43U U47C | ≤ 0.5 |

| Variant | yeast fitness |
| --- | --- |
| C4A U16G C30A | 0.62 |
| G58C C66U | 0.982 |
| C11U C31U A40C | 0.697 |
| C5G C24G C30G C31U U35A A36U G44A C60U A70C | ≤ 0.5 |
| U8C G18C | 0.684 |
| C5U U47C | 0.96 |
| C34U C55A | 0.623 |
| C5G G12A A43G | 0.536 |
| C5G A43U U64C | 0.703 |
| A14C C55G A57U C62U | ≤ 0.5 |
| A15C G17C C31G G50C C62G A70C | ≤ 0.5 |
| C31A C33G A42C G48A U54A | ≤ 0.5 |
| C29G G38A G44A C46U C62G | ≤ 0.5 |
| C5G A20U G25A C31U G41A C55G | ≤ 0.5 |
| C24G C31G G50A | 0.522 |
| C24U G25A C30U | 0.684 |
| C4G G17A A45C | ≤ 0.5 |
| A20G G25A C62U A65C | 0.813 |
| C4G C34U C49A U54C A69U | ≤ 0.5 |
| C5U C31U | 1.03 |
